Laboratory results reported in publication PMC9043999 (Cell Reports Medicine, 2022).

Key:
human islets [1] = assay: RPPA protein expression with gene ontology enrichment; type: cell-based; details: for GO pathways with downregulated proteins / GO pathways with upregulated proteins: adjusted p value < 0.01
In short: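 Islets from 3 male human donors, cultured overnight at 37°C in phenol-red-free RPMI (11 mM glucose, 10% charcoal-stripped FBS). […] Lysates serially diluted twofold (5 dilutions), arrayed on nitrocellulose, probed with 485 antibodies via tyramide amplification and DAB; expression normalized.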

human islets [2] = assay: RPPA phosphoproteins with Ingenuity Pathway Analysis; type: cell-based; details: for annotations predicting pathway activation (Z score > 2) / pathways predicting inhibition (Z score < −2): 10^−8 M, 5 min, N = 3 male donors; for most represented biological function: 5 min stimulation (Fig S5)
In short: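 Islets came from three male human donors and were cultured overnight at 37°C in phenol-red-free RPMI (11 mM glucose, 10% charcoal-stripped FBS). They were treated with test compounds at 10−8 M for 5 min, 30 min or 18 h, against untreated islets. Lysates were twofold serially diluted (5 dilutions), arrayed on slides and probed with 485 antibodies using tyramide amplification and DAB detection. Pathway changes were analysed with IPA Downstream Effects Analysis.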

[3] = system: insulin-deficient diabetes induced by a single high dose of streptozotocin in male and female mice; details: single high dose of STZ; cited from earlier work
ERE-GFP MIN6 cells = assay: ERE-GFP reporter activation, flow cytometry; type: cell-based, mouse
In short: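 MIN6 cells were stably transduced with a lentiviral 4×ERE-driven GFP reporter and selected with puromycin (2 μg/mL). They were kept in phenol-free DMEM with 10% charcoal-stripped FBS for 7 days before and during assays. Test compounds were given overnight at 10−8 M, or in time courses at 10 nM (1 min) or 100 nM (1, 15, 60, 120 min). Percent GFP-positive cells were scored by flow cytometry, gated on vehicle-treated cells.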

[4] = system: MLD-STZ-induced diabetes in male C57BL6 mice; assay: MLD-STZ-induced diabetes, wild-type mice; type: in vivo, mouse
GLP-1R = details: target β cells; cited from earlier work

| Compound | protein expression (human islets [1]; 5 and 30 min) | GO pathways with downregulated proteins (human islets [1]; 18 h) | GO pathways with upregulated proteins (human islets [1]; 18 h) | protein expression (human islets [1]; 18 h, compared to GLP-1- and GLP1-E2-treated islets) | level of phosphoproteins and related total proteins (human islets [2]; 5 and 30 min, vs GLP-1 or GLP1-E2) | annotations predicting pathway activation (Z score > 2) (human islets [2]) | pathways predicting inhibition (Z score < −2) (human islets [2]) | most represented biological function (human islets [2]) | level of phosphoproteins (human islets [2]; 18 h, vs GLP-1 or GLP1-E2) | prevention of insulin-deficient diabetes [3] | increase in percentage of ERE-activated MIN6 cells (ERE-GFP MIN6 cells; 24 h exposure (text; overnight in legend), 10^−8 M (Fig 2D, 2E)) | ERE activation with ER antagonist fulvestrant (ERE-GFP MIN6 cells; E2 after pretreatment with fulvestrant) | increase in percentage of ERE-activated MIN6 cells (ERE-GFP MIN6 cells; E2 alone 1 min, 10 nM (Fig 2F, 2G)) | time to reach the nucleus and activate EREs (ERE-GFP MIN6 cells; MIN6 cells) | index of β cell function (insulin/glucose) ([4]; male C57BL6 mice, 120 μg/kg/day, day 13, vs other treatments) | hyperglycemia ([4]; male C57BL6 mice, 120 μg/kg/day, vs other treatments, n = 10) | clathrin-mediated endocytosis of GLP-1R (GLP-1R) | antidiabetic efficacy at dose ten times lower ([4]; mice, dose ten times lower (12 μg/kg)) |
| --- | --- | --- | --- | --- | --- | --- | --- | --- | --- | --- | --- | --- | --- | --- | --- | --- | --- | --- |
| C[C@]12CC[C@@H]3c4ccc(O)cc4CC[C@H]3[C@@H]1CC[C@@H]2O [E2, 17β-Estradiol] | heightened protein expression at 5 and 30 min | downregulated multiple proteins enriched in pathways involved in apoptosis and inflammation, protein phosphorylation, transcription, and Akt/PI3-kinase | upregulated few proteins enriched in pathways involved in proliferation and response to estrogen | decreased protein expression level at 18 h | heightened level of phosphoproteins and related total proteins at 5 and 30 min | related to cell viability and survival | related to cell death, apoptosis, or necrosis | Cell Death & Survival | decreased in phosphoproteins at 18 h | prevents insulin-deficient diabetes | 4.7 fold | reversed by pretreatment with the ER antagonist fulvestrant | 6.1 fold | ≤ 1 min | maintenance of the index of β cell function | decrease in hyperglycemia |  |  |
| glucagon-like peptide-1 [GLP-1] |  | downregulated multiple proteins enriched in pathways involved in apoptosis, cytokine and oxidative stress-related inflammation, protein phosphorylation, Akt/PI3-kinase, and cell cycle | upregulated few proteins enriched in pathways involved in response to cytokines and glycolysis |  |  | related to cell viability and survival | related to cell death, apoptosis, or necrosis | Cell Death & Survival |  |  |  |  |  |  |  |  | promotes ligand-activated, clathrin-mediated endocytosis of GLP-1R | not efficient in mice |
